Fewer inactive variants are shown than the library holds.
B1: tRNA (parent)
chain: GUUCCGUUGGCGUAAUGGUAACGCGUCUCCCUCCUAAGGAGAAGACUGCGGGUUCGAGUCCCGUACGGAACG

Variants of: B1
Test: yeast fitness relative to wild type (ratio to wild type); higher = fitter; tRNA-Arg(CCU), competitive growth, 37 C, YPD
In short: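 A pool of Saccharomyces cerevisiae strains, each with a tRNA-Arg(CCU) gene variant at the native genomic locus, was competed in YPD at 37°C for 24 hours across six parallel replicates. The variants had been chemically synthesised at a 3% per-site mutation rate over 69 sites, and gene amplicons before and after competition were read by 100-nucleotide paired-end sequencing. Darwinian fitness relative to wild type rested on changes in genotype frequencies. Genotypes required ≥ 100 starting reads, and estimates < 0.5 were set to 0.5.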
GUUCCGUUGGCGUAUUGGUAACGCGUCUCCCUCCUAAGGAGAAGACUGCAGGUUCGAGUCCCGUACGGAACG [A15U G50A] gave a yeast fitness of 0.708. With GUUCCGUUGGCGUAUUGGUAACCCGUCUCCCUCCUAAGGUGAAGACUGCGGGUUCGAGUCCCCUACGGAACG [A15U G23C A40U G63C] the yeast fitness was ≤ 0.5. With GUUCCGUUGGCGUAUUGGUAACGCAUCUCCCUCCUAAGGAGAACACUGCGGAUUCGAGUCCCGUACGGAACG [A15U G25A G44C G52A] the yeast fitness was ≤ 0.5. GUUCCGUUGGCGUAUUGGUAACGCAUCUCCCUCCUAAGGAGAACACUGCGGGUUCGAGUCCCGUACGGAACG [A15U G25A G44C] showed a yeast fitness of 0.566. In the case of GUUCCGUUGGCGUAUUGCUAACGCGUCUCCCUCCUAAGGAGAAGACUGCGGGUUUGAGUCCCGUACGGCACG [A15U G18C C55U A69C], the yeast fitness is reported as ≤ 0.5. For GUUCCGUUGGCGUAUUGGUAACGCCUCUCCCUCCUAAGGAGAAGACUGGGGGUUCGAGGCCCGUACGGAACG [A15U G25C C49G U59G], the yeast fitness was ≤ 0.5. With GUUCCGUUGGCGUAUUGGUAACGCGUCUCCCUCCUAAGGAGAAGACUCCGGGUUCGAGUCCCGUACCGAACG [A15U G48C G67C] the yeast fitness was ≤ 0.5. With GUUCCGUUGGCGUAUUGGUAACCCGUCUCCCUACUAAGGAGAAGACUGCGGGUUCGAGUCCCGUACCGAACG [A15U G23C C33A G67C] the yeast fitness was ≤ 0.5. Work on GUUCCGUUGGCGUAUUGGCAACGCGUCUCCAUCCUAAGGACAAGACUGCGGGUUCGAGUCCCGUACGGAACG [A15U U19C C31A G41C] yielded a yeast fitness of 0.596. For GUUCCGUUGGCGUAUUGGUAACCCGUCUCCCUACUAAGGAGAAGACUGCGGGUUCGAGUCCCGUAUGCAACG [A15U G23C C33A C66U G68C], the yeast fitness was ≤ 0.5. In the case of GUUCCGUUGGCGUAUUGGUAACGCGUCUCCCUCCUAAGGAGAAGACUGCGGCUUCGAGUCCCGUACGAAACG [A15U G52C G68A], the yeast fitness is reported as ≤ 0.5. In the case of GUUCCGUUGGCGUAUCGGUAACGCGUCUCCCUCCUAAGGUGAAGACUGCGGGUUCGAGUCCCGUACGGAACG [A15U U16C A40U], the yeast fitness is reported as ≤ 0.5. With GUUCCGUUGGCGUAUUGGUAACGCGUCUCCCUCCUAAGGAGAAGACUGCAGGUUGGAGUCCCGUACGGAACG [A15U G50A C55G] the yeast fitness was 0.666. For GUUCCGUUGGCGUAUUGGUAACCCGUCUCCCUCCUAAGGAGAAGUCUGCGGAUUCGAGUCCCGUACGGAACG [A15U G23C A45U G52A], the yeast fitness was ≤ 0.5. With GUUCCGUUGGCGUAUCGGUAACGCGUCUCCCUCCAAAGGAGAAAACUGCGGGUUCGAGUCCCGUACGGAACG [A15U U16C U35A G44A] the yeast fitness was ≤ 0.5. With GUUCCGUUGGCGUAUUGGUAACGCGUCUCCCUCCUAAGGAGAAGACUGCGGGUUCGAAUCCCGUAGGGAACG [A15U G58A C66G] the yeast fitness was 0.943. In the case of GUUCCGUUGGCGUAUCGGUAACGCGUCUCCCUCCUAAGGAGAAGACUGCGGGUUCGAGUCCCGUGCGGAACG [A15U U16C A65G], the yeast fitness is reported as ≤ 0.5. For GUUCCGUUGGCGUAUUGGCAACCCGUGUCCCUCCUAAGGAGAAGCCUGCGGGUUCGAGUCCCCUACGGAACG [A15U U19C G23C C27G A45C G63C], the yeast fitness was ≤ 0.5. GUUCCGUUGGCGUAUUGGUAACGCGUCUCCCUCCUAAGGAGAAAACUGCGGGUUCGAGUCCCGUACGGAACG [A15U G44A] showed a yeast fitness of 0.65. In the case of GUUCCGUUGGCGUAUGGGUAACGCGUCUCCCUCCUAAGGAGAAGACUGCGGGUUAGCGCCCCGUACGGAACG [A15U U16G C55A A57C U59C], the yeast fitness is reported as ≤ 0.5. Work on GUUCCGUUGGCGUAUUGGUAACGCAUCUCCCUCCUAAGGAGAAGAUUGCGGGUUCAAGUCCCGUACGGAACG [A15U G25A C46U G56A] yielded a yeast fitness of 1.04. In the case of GUUCCGUUGGCGUAUUGGCAACGCGUCUCCCUCCUAACGAGAAGACUGCGGGUUCGAGUCCCGUACGGAACG [A15U U19C G38C], the yeast fitness is reported as 0.589. For GUUCCGUUGGCGUAUCGGUAACGCGUCUCCCUCCUAACAAGACGACUGCGGGUUCGAGUGCCGUCCGGAACG [A15U U16C G38C G39A A43C C60G A65C], the yeast fitness was ≤ 0.5. For GUUCCGUUGGCGUAUUGCUAACGCGUCUCCCUCCUGCGGAGAAGACUGCAGGUUCGAGUCCCGUACGGAACG [A15U G18C A36G A37C G50A], the yeast fitness was ≤ 0.5. With GUUCCGUUGGCGUAUUGGUAACGCGUCUCCCUCCUAACGAGAAGAUUGCGGGUUCGAGUCCCGUACGGUGCG [A15U G38C C46U A69U A70G] the yeast fitness was ≤ 0.5. With GUUCCGUUGGCGUAUUGGUAACCCGUCUCCCUCCUAGGGAGAAGACUGCGGGUUCGAGUCCCGUACGGAACG [A15U G23C A37G] the yeast fitness was ≤ 0.5. For GUUCCGUUGGCGUAUUGGAAACGCGUCUCCCUCCUAAGGAGAAGACUGCGGGUUCGAGUCCCGUACGGAACG [A15U U19A], the yeast fitness was 0.767. In the case of GUUCCGUUGGCGUAUUGGAGACGCGUCUCCCUCCUAAGGUGAUGACUGCGGGUUCGAGUGCUGUACGGGACG [A15U U19A A20G A40U A43U C60G C62U A69G], the yeast fitness is reported as ≤ 0.5. In the case of GUUCCGUUGGCGUAUUGGUAACGCGUCUCCCUCCUAAGGAGAAGACUGCCGGUUCGAGUUCCGUACGGAACG [A15U G50C C60U], the yeast fitness is reported as ≤ 0.5. In the case of GUUCCGUUGGCGUAUUGGUAACGCCUCUCCCUCCUAAGGAGAAGACUGCGGGUUCGAGACCCGUACGGAACG [A15U G25C U59A], the yeast fitness is reported as ≤ 0.5. GUUCCGUUGGCGUAUUGGAAACGCGUCUCCCUCCUAAGGAGAAGCCUGCGGGUUUGUGUCCCGUACGGAACG [A15U U19A A45C C55U A57U] gave a yeast fitness of 0.583. In the case of GUUCCGUUGGCGUAUUGGUAACGCCUCUCCCUCCUAAGGAGAAGACUGCGGGUUCGAGUCUCCUACGGAACG [A15U G25C C61U G63C], the yeast fitness is reported as 0.545. In the case of GUUCCGUUGGCGUAUCGCUAACGCGUCUACCUCCUAAGGAGAGGGCUGCGGGUUCGAGUCCGGUACGGAACG [A15U U16C G18C C29A A43G A45G C62G], the yeast fitness is reported as ≤ 0.5. For GUUCCGUUGGCGUAUUGGUAACGCCUCUCCCUCCUAAGGAGAAGACUGCGGGUUCGAGUCGCGUACGGAACG [A15U G25C C61G], the yeast fitness was ≤ 0.5. In the case of GUUCCGUUGGCGUAUUGGUAACGCGUCUCCCUCCUAAGGAGAAGACUGCGGGUUCGAAUCCCGUACGGAACG [A15U G58A], the yeast fitness is reported as 1. GUUCCGUUGGCGUAUUGGUAACGCGUCUCCCUCCUAAGGAGAAGACUGCGGGUUCGACUCCCGUACGGAACG [A15U G58C] gave a yeast fitness of 0.916. In the case of GUUCCGUUGGCGUAUUGGUAACGCGUCUCCCUCCUAAGGAGAAGACUGCGGGUUCGAGUCCCGUACAGUACG [A15U G67A A69U], the yeast fitness is reported as 0.558. GUUCCGUUGGCGUAUUGGUAACGCCUCUCCCUCCUAAGGAGAAGACUGCGGGUUCGAGUCCCGUACGGAACG [A15U G25C] showed a yeast fitness of 0.583.
